Measurements reported in ChEMBL document CHEMBL4020725, “Design and synthesis of novel xanthine derivatives as potent and selective A2B adenosine receptor antagonists for the treatment of chronic inflammatory airway diseases” (Eur J Med Chem, 2017).

Legend:
[1] = target: T1, Adenosine receptor A1 (Homo sapiens) (UniProt P30542); assay: Displacement of [3H]-DPCPX from human adenosine A1 receptor expressed in HEK293 cell membranes at 0.1 uM after 90 mins relative to control
T1 sequence (whole entry): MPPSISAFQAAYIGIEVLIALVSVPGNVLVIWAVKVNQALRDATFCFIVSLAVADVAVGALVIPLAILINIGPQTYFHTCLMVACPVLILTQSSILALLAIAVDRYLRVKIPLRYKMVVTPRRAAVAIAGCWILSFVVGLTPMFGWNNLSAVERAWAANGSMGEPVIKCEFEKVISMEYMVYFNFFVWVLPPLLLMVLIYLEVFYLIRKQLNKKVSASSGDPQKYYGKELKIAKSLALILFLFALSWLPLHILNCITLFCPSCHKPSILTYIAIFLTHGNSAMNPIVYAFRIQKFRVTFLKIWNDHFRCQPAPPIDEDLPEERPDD
How it was run: (§1)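 Membranes from HEK-293 cells stably transfected with human A1, A2A or A3 receptor, pretreated with 1 U/ml ADA. Membranes are incubated 90 min at room temperature with gentle agitation. Tracer and buffer per receptor: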

Adenosine receptor A2b = target: T2, Adenosine receptor A2b (Homo sapiens, UniProt P29275); assay: Displacement of [3H]-MRS-1754 from human adenosine A2B receptor expressed in HEK293 cell membranes after 90 mins
T2 sequence (P29275 whole entry): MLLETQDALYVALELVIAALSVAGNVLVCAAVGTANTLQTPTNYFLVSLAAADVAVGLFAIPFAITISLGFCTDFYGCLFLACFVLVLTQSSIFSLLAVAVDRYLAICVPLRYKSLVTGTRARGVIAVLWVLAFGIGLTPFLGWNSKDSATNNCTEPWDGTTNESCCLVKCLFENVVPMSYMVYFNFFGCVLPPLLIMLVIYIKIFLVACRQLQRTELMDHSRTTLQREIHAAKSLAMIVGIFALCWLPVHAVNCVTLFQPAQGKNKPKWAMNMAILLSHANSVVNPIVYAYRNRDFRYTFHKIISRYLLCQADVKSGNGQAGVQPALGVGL
How it was run: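 Membranes from HEK-293 cells stably expressing human A2B, ADA-treated, incubated with 1.6 nM [3H]-MRS-1754 in 50 mM Tris pH 6.5, 5 mM MgCl2, 1 mM EDTA, 1 U/ml ADA. Incubation 90 min at room temperature. Filtration; nonspecific binding with 100 µM NECA. Eight compound concentrations, each in triplicate; Ki derived by fitting.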

[2] = target: Adenosine receptor A2a (Homo sapiens) (UniProt P29274); assay: Displacement of [3H]-ZM241385 from human adenosine A2A receptor expressed in HEK293 cell membranes at 0.1 uM after 90 mins relative to control; how it was run: as §1
Sequence of Adenosine receptor A2a (Homo sapiens) (P29274 whole entry): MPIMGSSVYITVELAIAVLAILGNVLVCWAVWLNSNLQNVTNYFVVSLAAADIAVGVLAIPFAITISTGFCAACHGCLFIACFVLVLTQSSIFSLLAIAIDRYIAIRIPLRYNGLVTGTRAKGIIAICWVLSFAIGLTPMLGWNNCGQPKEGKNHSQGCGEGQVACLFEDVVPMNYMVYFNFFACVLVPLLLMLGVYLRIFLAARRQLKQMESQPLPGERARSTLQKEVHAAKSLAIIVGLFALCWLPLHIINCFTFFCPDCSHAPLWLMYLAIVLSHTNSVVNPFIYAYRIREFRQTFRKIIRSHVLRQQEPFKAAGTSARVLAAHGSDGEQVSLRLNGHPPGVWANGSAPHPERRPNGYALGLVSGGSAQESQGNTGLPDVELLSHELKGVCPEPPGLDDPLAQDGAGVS

[3] = target: T3, Adenosine receptor A3 (Homo sapiens) (UniProt P0DMS8); assay: Displacement of [3H]-HEMADO from human adenosine A3 receptor expressed in HEK293 cell membranes at 1 uM after 90 mins relative to control; how it was run: as §1
T3 sequence (whole entry): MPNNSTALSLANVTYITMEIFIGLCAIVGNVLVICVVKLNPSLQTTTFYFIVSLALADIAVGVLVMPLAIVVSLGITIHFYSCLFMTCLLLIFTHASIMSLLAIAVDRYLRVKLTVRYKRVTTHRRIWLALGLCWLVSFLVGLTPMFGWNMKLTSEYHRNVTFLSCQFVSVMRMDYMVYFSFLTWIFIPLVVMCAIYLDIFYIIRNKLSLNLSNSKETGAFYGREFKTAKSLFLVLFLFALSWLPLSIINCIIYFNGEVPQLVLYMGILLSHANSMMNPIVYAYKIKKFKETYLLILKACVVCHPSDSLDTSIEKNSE

Structure (SMILES)	inhibition [1]	Ki (Adenosine receptor A2b; read-out: Ki)	inhibition [2]	inhibition [3]	Ki (Adenosine receptor A2b; hek293)
CCCn1c(=O)c2[nH]c(-c3cnn(CC#CCN4CCCC4)c3)nc2n(CCC)c1=O	66%	0.12 µM	67%	59%	
CCCn1c(=O)c2[nH]c(-c3cnn(CC#Cc4ccc(C(F)(F)F)cc4)c3)nc2n(CCC)c1=O	84%	0.0015 µM	30%	12%	
C#CCn1cc(-c2nc3c([nH]2)c(=O)n(CCC)c(=O)n3CCC)cn1	56%	0.062 µM	69%	32%	
CC#CCn1cc(-c2nc3c([nH]2)c(=O)n(CCC)c(=O)n3CCC)cn1	42%	0.023 µM	60%		
CCCn1c(=O)c2[nH]c(-c3ccc(OCC#Cc4ccc(F)cc4)cc3)nc2n(CCC)c1=O					Nd(Insoluble)
CCCn1c(=O)c2[nH]c(-c3cc(OCC#Cc4cccc(C(F)(F)F)c4)no3)nc2n(CCC)c1=O		> 0.6 µM			
CCCn1c(=O)c2[nH]c(-c3cc(OCC#Cc4ccc(F)cc4)no3)nc2n(CCC)c1=O		0.015 µM			
CCCn1c(=O)c2[nH]c(-c3cnn(CC#Cc4ccc(F)cc4)c3)nc2n(CC)c1=O	92%	0.0073 µM	56%	33%	
CCCn1c(=O)c2[nH]c(-c3cnn(CC#Cc4ccc(C(=O)O)cc4)c3)nc2n(CC)c1=O		0.13 µM			
CCCn1c(=O)c2[nH]c(-c3cnn(CC#CC4(O)CCCC4)c3)nc2n(CCC)c1=O		0.079 µM			
CCCn1c(=O)c2[nH]c(-c3cnn(CC#Cc4cccc(C)c4)c3)nc2n(CCC)c1=O	57%	0.005 µM	55%	9%	
CCCn1c(=O)c2[nH]c(-c3cnn(CC#Cc4ccc(C(F)(F)F)cc4)c3)nc2n(CC)c1=O	66%	0.012 µM	21%	14%	
CCCn1c(=O)c2[nH]c(-c3cnn(CC#Cc4ccc(OC(F)(F)F)cc4)c3)nc2n(CCC)c1=O	92%	0.0055 µM	51%	37%	
CCCn1c(=O)c2[nH]c(-c3cc(OCC#Cc4ccc(OC(F)(F)F)cc4)n(C)n3)nc2n(CCC)c1=O					Nd(Insoluble)
CCCn1c(=O)c2[nH]c(-c3ccc(OCC#Cc4ccc(OC(F)(F)F)cc4)cc3)nc2n(CCC)c1=O		> 0.6 µM			
CCCn1c(=O)c2[nH]c(-c3cnn(CC#Cc4ccc(C(=O)O)cc4)c3)nc2n(CCC)c1=O	19%	0.0176 µM	44%	25%	
CCCn1c(=O)c2[nH]c(-c3cnn(CC#Cc4cccc(C(F)(F)F)c4)c3)nc2n(CCC)c1=O	43%	0.0049 µM	64%	32%	
CCCn1c(=O)[nH]c2nc(-c3cnn(CC#Cc4cccc(C(F)(F)F)c4)c3)[nH]c2c1=O	26%	0.0022 µM	39%	0%	
CCCn1c(=O)c2[nH]c(-c3cnn(CC#Cc4ccc(C)cc4)c3)nc2n(CCC)c1=O	70%	0.0065 µM	33%	0%	
CCCn1c(=O)[nH]c2nc(-c3cnn(CC#Cc4cccc(OC(F)(F)F)c4)c3)[nH]c2c1=O	14%	0.0028 µM	33%	0%	
CCCn1c(=O)c2[nH]c(-c3cnn(CC#Cc4ccccc4C(=O)OC)c3)nc2n(CCC)c1=O	37%	0.012 µM	41%	43%	
CCCn1c(=O)c2[nH]c(-c3cnn(CC#Cc4cccc(F)c4)c3)nc2n(CCC)c1=O	87%	0.0067 µM	64%	0%	
CCCn1c(=O)[nH]c2nc(-c3cnn(CC#Cc4cccc(F)c4)c3)[nH]c2c1=O	53%	0.003 µM	60%	0%	
CCCn1c(=O)c2[nH]c(-c3cnn(CC#Cc4cccc(OC)c4)c3)nc2n(CCC)c1=O	57%	0.0063 µM	74%	21%	

Structure (SMILES)	inhibition [1]	Ki (Adenosine receptor A2b; read-out: Ki)	inhibition [2]	inhibition [3]	Ki (Adenosine receptor A2b; hek293)
CCCn1c(=O)c2[nH]c(-c3cnn(CC#Cc4cccc(C(=O)O)c4)c3)nc2n(CC)c1=O		0.19 µM			
CCCn1c(=O)c2[nH]c(-c3cnn(CC#Cc4ccc(C(=O)OCC)cc4)c3)nc2n(CCC)c1=O	80%	0.0035 µM	19%	27%	
CCCn1c(=O)c2[nH]c(-c3cnn(CC#CCN(CC)CC)c3)nc2n(CCC)c1=O	71%	0.2 µM	59%	69%	
CCCn1c(=O)c2[nH]c(-c3cnn(CC#CCN4CCN(C)CC4)c3)nc2n(CCC)c1=O	55%	0.083 µM	73%	79%	
CCCn1c(=O)c2[nH]c(-c3cnn(CC#CCN4CCCCC4)c3)nc2n(CCC)c1=O	64%	0.14 µM	74%	73%	
CCCn1c(=O)c2[nH]c(-c3cnn(CC#CCN4CCN(c5cccc(C(F)(F)F)c5)CC4)c3)nc2n(CCC)c1=O	69%	0.012 µM	10%	31%	
CCCn1c(=O)c2[nH]c(-c3ccc(OCC#Cc4cccc(OC(F)(F)F)c4)cc3)nc2n(CCC)c1=O					Nd(Insoluble)
CCCn1c(=O)c2[nH]c(-c3ccc(OCC#Cc4ccc(C(F)(F)F)cc4)cc3)nc2n(CCC)c1=O					Nd(Insoluble)
CCCn1c(=O)c2[nH]c(-c3cnn(CC#Cc4ccc(OC(F)(F)F)cc4)c3)nc2n(CC)c1=O	84%	0.0099 µM	49%	32%	
CCCn1c(=O)c2[nH]c(-c3cc(OCC#Cc4ccc(C(F)(F)F)cc4)no3)nc2n(CCC)c1=O					Nd(Insoluble)
CCCn1c(=O)c2[nH]c(-c3cc(OCC#Cc4cccc(OC(F)(F)F)c4)no3)nc2n(CCC)c1=O		> 0.6 µM			
CCCn1c(=O)[nH]c2nc(-c3cnn(CC#Cc4cccc(C(=O)O)c4)c3)[nH]c2c1=O		0.048 µM			
CCCn1c(=O)[nH]c2nc(-c3cnn(CC#Cc4ccc(F)cc4)c3)[nH]c2c1=O	77%	0.0016 µM	55%	0%	
CCCn1c(=O)c2[nH]c(-c3ccc(OCC#Cc4cccc(F)c4)cc3)nc2n(CCC)c1=O		> 1 µM			
CCCn1c(=O)[nH]c2nc(-c3cnn(CC#Cc4ccc(OC(F)(F)F)cc4)c3)[nH]c2c1=O	88%	0.0016 µM	46%	17%	
CCCn1c(=O)c2[nH]c(-c3cnn(CC#Cc4cccc(C#N)c4)c3)nc2n(CCC)c1=O	52%	0.0037 µM	84%	0%	
CCCn1c(=O)c2[nH]c(-c3cc(OCC#Cc4cccc(F)c4)no3)nc2n(CCC)c1=O		0.055 µM			
CCCn1c(=O)c2[nH]c(-c3cc(OCC#Cc4cccc(C(F)(F)F)c4)n(C)n3)nc2n(CCC)c1=O					Nd(Insoluble)
CCCn1c(=O)c2[nH]c(-c3cnn(CC#Cc4cccc(F)c4)c3)nc2n(CC)c1=O	73%	0.0074 µM	58%	23%	
CCCn1c(=O)c2[nH]c(-c3cnn(CC#Cc4ccccc4C(F)(F)F)c3)nc2n(CCC)c1=O	52%	0.029 µM	29%	25%	
CCCn1c(=O)c2[nH]c(-c3cnn(CC#CCN4CCOCC4)c3)nc2n(CCC)c1=O	28%	0.33 µM	39%	51%	
CCCn1c(=O)c2[nH]c(-c3cnn(CC#Cc4ccc(C#N)cc4)c3)nc2n(CCC)c1=O	14%	0.014 µM	29%	14%	
CCCn1c(=O)c2[nH]c(-c3cnn(CC#CC4(O)CCCCC4)c3)nc2n(CCC)c1=O		0.1 µM			
